The results in this text go back to PubChem BioAssay.

What is called viability is a read-out of living cells in per cent, often relative to untreated cells. As usually defined, the inhibition is the relative decrease from the control value, in per cent.

A number with no mark means an inactive call. Results filed as inconclusive are left out. Active and inactive are the calls of the source.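 Rule for the calls, unless noted: active = RAM network inhibition above 8.4% in each of two replicates, 3 SD over the compound average; inconclusive = above 8.4% inhibition in only one replicate; inactive = 8.4% inhibition or less in each replicate.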

Assay [1] can be described thus: OD615 S. cerevisiae growth inhibition, permissive medium, pilot counter-assay, permissive growth control for S. cerevisiae lifespan shortening project (AID 705;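 active = growth inhibition above 25% in both replicates, a cutoff set 3 SD above the mean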). The settings on record: OD615, 24 h, at 10 µM, hits give high values. The method, boiled down:
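assay system = Saccharomyces cerevisiae strain carrying genetically modified DeaD replicative-lifespan system | technique = absorbance (optical density) at 615 nm | buffer or medium = permissive raffinose/galactose medium | timing = cells pre-grown 4 h, then 24 h compound exposure, 30 °C humidified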

Assay [2] in a line: Restrictive medium S. cerevisiae growth inhibition, OD615, pilot screen of yeast lifespan reduction project, restrictive growth control (AID 706;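 active = growth inhibition above a set limit, 3 SD over mean compound inhibition, in both replicates, cut at about 43% in these data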;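 note: modified DeaD lifespan yeast strain shifted to restrictive glucose medium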). The settings on record: OD615, 48 h, at 10 µM, hits give high values. The gist of the method: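 System: modified S. cerevisiae. Buffer or medium: CSMM-D glucose medium. Incubation: 4 h pre-growth plus 48 h compound exposure, 30 °C. Detection: absorbance (optical density) measured at 615 nm.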

Assay [3] is described as follows: viability gain of MRP-1-high H69AR cells under doxorubicin, pilot screen, MRP-1 activator project, CellTiter-Glo, duplicate (AID 807;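 active = viability increase at or above a cutoff of the median across tested compounds plus 3 SD, cut at about 8.5% in these data, passing the limit was not always enough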;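 note: compound pretreatment 18-22 h then 72 h combined with doxorubicin; 0% = doxorubicin alone and 100% = vehicle without doxorubicin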). The settings on record: H69AR viability with doxorubicin, CellTiter-Glo luminescence; at 10 µM; hits give high values. (In general: In ATP-based viability assays light output follows the ATP content of the culture.)
Assay [4] in a line: growth suppression of beta-catenin knockout HCT116, pilot screen, human colon tumor cells (AID 823;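 active = cell viability at or below a set limit in both duplicate runs, the limit being the all-compound median minus 4 SD, cut at about 23% in these data, passing the limit was not always enough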;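 note: 0% = wells killed by 20 µM Hyamine and 100% = untreated DMSO cell wells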). The settings on record: CellTiter-Glo, 60 h, at 10 µM, hits give low values.
A short description of assay [5]: growth suppression of PTEN-deleted HCT116, pilot screen, cell-based, HCT116 clonal line, CellTiter-Glo (AID 824;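 active = viability at or below 27.92% in each of two runs, the all-compound median minus 4 SD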;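 note: 0% = 20 µM Hyamine control and 100% = vehicle cell control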). Conditions: 60 h, at 10 µM, hits give low values.
A short description of assay [6]: inhibitors of the yeast RAM network, pilot screen, dse1pr::URA3 reporter, 5-FOA selection (AID 869;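 active = inhibition over a set limit, the all-compound mean plus 3 SD, in both replicate runs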;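 note: 0% = DMSO wells with no growth and 100% = 10 µM 1-NA-PP1 with full growth; RAM network block rescues cells from 5-FOA so hits raise OD615 growth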). The settings on record: S. cerevisiae dse1pr::URA3 5-FOA growth, OD615, 2 d; at 10 µM; hits give high values; strain carries analog-sensitive mutant Cbk1 kinase.
Assay [7] can be described thus: RAM signaling pathway blockade in yeast – S. cerevisiae, Pdr1DBD-CYC8 efflux-inhibited sensitized strain, primary screen (AID 1298).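 Note: 0% = DMSO untreated cells without growth and 100% = 10 µM 1-NA-PP1 full growth; higher means more yeast growth rescued from 5-FOA killing.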 The settings on record: S. cerevisiae cbk1-as DSE1-URA3 strain, 5-FOA growth OD615, 2 d; at 50 µM; hits give high values.

For the compound `O=C(CCCOc1ccc(Cl)cc1)N1CCCCC1`, the values for the growth inhibition in assay [1] and in assay [2] were -13.2% and -11.9%, respectively. For the same compound, the viability increase in assay [3] is 3.35%. The values for the viability in assay [4] and in assay [5] were 96.1% and 96.8%, respectively. Moreover, the inhibition in assay [6] is 0.44%. Further, the RAM network inhibition in assay [7] was -0.78%.
For `CCOc1ccc2nc(NC(=O)c3ccoc3C)sc2c1`, the growth inhibition was 1.53% in assay [1] and -12.2% in assay [2]. Further, the viability increase in assay [3] is -6.35%. The figures for the viability in assay [4] and in assay [5] were 19.1% (active) and 17.1% (active), respectively. Also, the inhibition in assay [6] is 1.03%. Besides, the RAM network inhibition in assay [7] is 2.4%.
Turning to `COc1ccc(-c2cc(C(F)(F)F)n3nc(C)cc3n2)cc1`, the growth inhibition in assay [1] was -16.1%; in assay [2], -2.2%. Further, the viability increase in assay [3] is 0.18%. In addition, the viability in assay [4] was 96.2%; in assay [5] it was 87%. In assay [6], the inhibition was 2%. The RAM network inhibition in assay [7] was -0.06%.
For `CCN(CCNC(=O)Cn1c(=O)sc2ccccc21)c1ccccc1`, the growth inhibition was -10.6% in assay [1] and 2.42% in assay [2]. For the same compound, the viability increase in assay [3] was -3.76%. The viability is 92.2% in assay [4] and 84.9% in assay [5]. Also, the inhibition in assay [6] was 1.57%. Also, the RAM network inhibition in assay [7] was 2.04%.
`Cc1ccc(C(=O)Nc2ccc3c(c2)CCC3)o1`: the values for the growth inhibition in assay [1] and in assay [2] were -3.56% and -9.54%, respectively. The viability increase in assay [3] was -2.44%. Besides, the viability is 77.5% in assay [4] and 69.8% in assay [5]. In addition, the inhibition in assay [6] is 0.895%. For the same compound, the RAM network inhibition in assay [7] was -0.68%.
Take `CCOC(=O)N1CCC(NC(=O)C2CCN(Cc3nc(-c4ccc(CC)cc4)oc3C)CC2)CC1`: the results for the growth inhibition in assay [1] and in assay [2] were -8.25% and -7.78%, respectively. In addition, in assay [3], the viability increase was -1.2%. For the same compound, the values for the viability in assay [4] and in assay [5] were 84.2% and 85.9%, respectively. The inhibition in assay [6] is 0.435%. Moreover, in assay [7], the RAM network inhibition is 0.29%.
For the compound `CCOC(=O)Nc1ccc2ncn(C)c(=O)c2c1`, the growth inhibition in assay [1] is -16.6%; in assay [2] it was -8.55%. The viability increase in assay [3] is -5.77%. In addition, the viability in assay [4] is 101%; in assay [5], 94.8%. For the same compound, the inhibition in assay [6] was -0.055%. The RAM network inhibition in assay [7] is 1.08%.
With `CCCn1cc(SCC(=O)Nc2nnc(C)s2)c2ccccc21`, the growth inhibition in assay [1] is 3.3%; in assay [2], 0.865%. Moreover, the viability increase in assay [3] was -2.55%. Moreover, the viability is 91% in assay [4] and 96.2% in assay [5]. The inhibition in assay [6] was 1.1%. Further, the RAM network inhibition in assay [7] was 3.75%.
As for `c1cn2c(NC3CCCC3)c(-c3ccc(N4CCOCC4)cc3)nc2cn1`, the results for the growth inhibition in assay [1] and in assay [2] were -2.94% and 7.59%, respectively. The viability increase in assay [3] is -4.3%. The viability was 88.8% in assay [4] and 77.8% in assay [5]. The inhibition in assay [6] is 1.78%. In addition, in assay [7], the RAM network inhibition is 3.25%.
Turning to `CN1CCN(c2cc(=O)n(-c3ccc(Cl)cc3)c(=O)[nH]2)CC1`, the results for the growth inhibition in assay [1] and in assay [2] were -1.55% and -1.23%, respectively. Further, the viability increase in assay [3] is 0.27%. The viability in assay [4] was 108%; in assay [5], 102%. In addition, the inhibition in assay [6] was 0.42%. Further, the RAM network inhibition in assay [7] is 2.42%.
With `Cc1cc(C)n2nc3nc4c(cc3c2n1)CCCC4`, the results for the growth inhibition in assay [1] and in assay [2] were -8.72% and -14.6%, respectively. Also, the viability increase in assay [3] was -4.42%. Also, the viability is 88.2% in assay [4] and 82.7% in assay [5]. The inhibition in assay [6] was 4.34%. The RAM network inhibition in assay [7] is 3.01%.
For `Cc1ccc(-c2nc(CS(=O)CC(=O)NCc3ccccn3)c(C)o2)cc1` (stereo unspecified), the growth inhibition was -5.48% in assay [1] and 7.86% in assay [2]. Further, the viability increase in assay [3] is -1.49%. Moreover, the viability in assay [4] was 92.2%; in assay [5] it was 90.7%. Further, the inhibition in assay [6] was 0.745%. For the same compound, in assay [7], the RAM network inhibition was 1.38%.
On to `CCOCCCNC(=O)C(c1ccc(C)cc1)N(Cc1ccc2c(c1)OCO2)C(=O)CNC(C)=O` (stereo unspecified), for which the growth inhibition in assay [1] was -8.64%; in assay [2], 0.77%. Also, the viability increase in assay [3] is 0.84%. In addition, the viability was 100% in assay [4] and 102% in assay [5]. For the same compound, in assay [6], the inhibition is 0.88%. Moreover, in assay [7], the RAM network inhibition was 2.3%.
Turning to `COc1ccc(OCCNS(=O)(=O)c2ccccc2)cc1`, the growth inhibition in assay [1] was -18.1%; in assay [2], -18.5%. The viability increase in assay [3] was 0.87%. Besides, the values for the viability in assay [4] and in assay [5] were 94.5% and 97.2%, respectively. The inhibition in assay [6] is 0.965%. The RAM network inhibition in assay [7] was 1.42%.
Consider `O=C(CN1C(=O)CCC1=O)Nc1nc2c(F)cc(F)cc2s1`, for which the growth inhibition in assay [1] is -23%; in assay [2], -18.8%. Moreover, the viability increase in assay [3] was -0.91%. The viability in assay [4] was 99.4%; in assay [5], 92.5%. The inhibition in assay [6] is 1.6%. Besides, in assay [7], the RAM network inhibition is 1.49%.
Turning to `CCOC(=O)c1sc(NC(=O)COC(=O)c2ccco2)nc1C`, the growth inhibition in assay [1] was 4.37%; in assay [2] it was -12.7%. Further, the viability increase in assay [3] is -6.43%. Further, the viability in assay [4] was 87.7%; in assay [5], 89.6%. Moreover, the inhibition in assay [6] was 1.39%. In assay [7], the RAM network inhibition is 4.87%.
Take `Cc1cc(OC2CCCCC2)nc(-c2ccccc2O)n1`: the growth inhibition was -21.5% in assay [1] and -17.2% in assay [2]. Further, the viability increase in assay [3] was -0.33%. Also, the viability in assay [4] was 87%; in assay [5] it was 81.5%. Moreover, the inhibition in assay [6] is 1.9%. For the same compound, the RAM network inhibition in assay [7] is 12.3%.
As for `O=C(NCC(c1ccc(F)cc1)N1CCOCC1)c1ccc(Br)o1` (stereo unspecified), the values for the growth inhibition in assay [1] and in assay [2] were -9.34% and -13.2%, respectively. Also, the viability increase in assay [3] is -1.97%. The viability in assay [4] is 86.3%; in assay [5] it was 81.8%. In assay [6], the inhibition is 2.88%. In addition, the RAM network inhibition in assay [7] was 1.24%.
